Experimental data as given in ChEMBL document CHEMBL1140993, “Design, synthesis and preliminary evaluation of novel pyrrolidine derivatives as matrix metalloproteinase inhibitors” (Eur J Med Chem, 2008).

Assays:
Aminopeptidase N = Aminopeptidase N (Homo sapiens, UniProt P15144); experiment: Inhibition of aminopeptidase N by microtiter plate fluorimetric assay; details: in the assay text read “spectrophotometric” for “fluorimetric”
How it was run: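 Substrate was L-leucine p-nitroanilide, in 50 mM sodium phosphate buffer, pH 7.2. Enzyme and compound were preincubated 30 min at 37 °C, then incubated 60 min at 37 °C with substrate. OD405 was read. Inhibition % = [OD(100%) − OD(compound)]/[OD(100%) − OD(blank)] × 100, where 100% has no compound and blank has enzyme only.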

[1] = target: 72 kDa type IV collagenase (Homo sapiens, UniProt P08253); experiment: Inhibition of MMP2 by microtiter plate fluorimetric assay
Chain of 72 kDa type IV collagenase (P08253 whole entry): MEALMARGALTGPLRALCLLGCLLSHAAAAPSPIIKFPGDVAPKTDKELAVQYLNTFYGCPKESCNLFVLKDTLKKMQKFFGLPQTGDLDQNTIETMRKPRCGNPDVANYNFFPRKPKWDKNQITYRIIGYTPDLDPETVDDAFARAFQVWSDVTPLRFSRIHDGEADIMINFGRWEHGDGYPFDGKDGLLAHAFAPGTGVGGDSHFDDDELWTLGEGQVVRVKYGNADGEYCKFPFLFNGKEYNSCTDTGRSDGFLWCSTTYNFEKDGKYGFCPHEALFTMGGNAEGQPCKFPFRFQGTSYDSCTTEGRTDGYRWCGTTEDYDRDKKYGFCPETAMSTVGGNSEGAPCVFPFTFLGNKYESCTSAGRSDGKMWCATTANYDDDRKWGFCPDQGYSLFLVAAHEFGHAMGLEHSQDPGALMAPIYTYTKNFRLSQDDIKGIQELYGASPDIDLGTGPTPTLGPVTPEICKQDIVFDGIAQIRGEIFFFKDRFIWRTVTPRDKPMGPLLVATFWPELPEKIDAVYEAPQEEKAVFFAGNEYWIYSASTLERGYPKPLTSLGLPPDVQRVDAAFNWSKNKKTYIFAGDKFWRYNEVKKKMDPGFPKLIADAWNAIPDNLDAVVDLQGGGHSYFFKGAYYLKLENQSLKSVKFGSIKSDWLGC
How it was run: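 Substrate was succinylated gelatin, in 50 mM sodium borate buffer, pH 8.5. Compound and enzyme were preincubated 30 min at 37 °C, then incubated another 60 min at 37 °C after substrate addition. Controls were a 100% group without compound and a blank with enzyme only.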

Chain of Aminopeptidase N (P15144 whole entry): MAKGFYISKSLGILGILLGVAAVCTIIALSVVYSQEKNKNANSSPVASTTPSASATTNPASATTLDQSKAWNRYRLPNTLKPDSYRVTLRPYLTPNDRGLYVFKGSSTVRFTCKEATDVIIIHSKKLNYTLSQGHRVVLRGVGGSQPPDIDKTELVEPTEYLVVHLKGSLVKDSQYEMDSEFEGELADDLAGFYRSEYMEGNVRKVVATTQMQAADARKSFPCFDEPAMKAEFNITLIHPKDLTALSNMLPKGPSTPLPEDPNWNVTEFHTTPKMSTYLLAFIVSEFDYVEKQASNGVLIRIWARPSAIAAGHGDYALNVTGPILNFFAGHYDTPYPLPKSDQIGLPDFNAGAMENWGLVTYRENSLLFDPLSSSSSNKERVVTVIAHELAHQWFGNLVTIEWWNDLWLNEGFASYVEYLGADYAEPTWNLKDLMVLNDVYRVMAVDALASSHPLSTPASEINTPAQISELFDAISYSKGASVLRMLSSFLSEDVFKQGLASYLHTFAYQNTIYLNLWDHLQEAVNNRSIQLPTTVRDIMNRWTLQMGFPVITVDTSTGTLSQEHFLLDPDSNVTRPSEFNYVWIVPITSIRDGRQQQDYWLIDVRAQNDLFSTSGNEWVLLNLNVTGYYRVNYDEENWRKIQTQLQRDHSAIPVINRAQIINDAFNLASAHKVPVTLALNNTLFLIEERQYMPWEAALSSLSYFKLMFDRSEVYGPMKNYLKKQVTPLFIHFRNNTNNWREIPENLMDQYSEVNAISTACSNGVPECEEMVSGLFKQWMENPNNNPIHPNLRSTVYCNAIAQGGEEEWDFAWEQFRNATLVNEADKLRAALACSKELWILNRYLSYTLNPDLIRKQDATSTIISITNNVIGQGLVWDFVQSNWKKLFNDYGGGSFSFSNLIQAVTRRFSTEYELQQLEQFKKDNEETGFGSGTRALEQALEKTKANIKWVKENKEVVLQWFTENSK

| IC50 (Aminopeptidase N) [µM] | IC50 [1] [nM] | SMILES |
| --- | --- | --- |
| 74.8 | 2200 | COC(=O)[C@@H]1C[C@H](NC(=O)c2ccncc2)CN1C(C)=O |
| 24.1 | 1500 | COC(=O)[C@@H]1C[C@H](N)CN1C(C)=O |
| 73.7 | 2600 | COC(=O)[C@@H]1C[C@H](N=[N+]=[N-])CN1C(C)=O |
| 233 | 1600 | COC(=O)[C@@H]1C[C@H](NC(=O)/C=C/c2ccccc2)CN1C(=O)CCc1ccc(OC)c(OC)c1 |
| 46.6 | 1100 | COC(=O)[C@@H]1C[C@@H](OS(C)(=O)=O)CN1C(=O)/C=C/c1ccc(OC)c(OC)c1 |
| 33.5 | 1 | COc1cc(C(=O)N[C@H]2C[C@@H](C(=O)NO)N(C(C)=O)C2)cc(OC)c1OC |
| 29.8 | 5 | CC(=O)N1C[C@@H](NC(=O)c2cccnc2)C[C@H]1C(=O)NO |
| 123 | 2700 | COC(=O)[C@@H]1C[C@H](NC(=O)c2ccccc2)CN1C(C)=O |
| 122 | 4200 | COC(=O)[C@@H]1C[C@H](NC(=O)c2ccc(Cl)cc2)CN1C(C)=O |
| 82.6 | 2100 | COC(=O)[C@@H]1C[C@H](NC(=O)c2cnccn2)CN1C(C)=O |
| 72.3 | 5200 | COC(=O)[C@@H]1C[C@H](NC(=O)c2ccc([N+](=O)[O-])cc2)CN1C(C)=O |
| 78.4 | 1000 | COC(=O)[C@@H]1C[C@H](NC(=O)c2cccnc2)CN1C(C)=O |
| 56.1 | 4 | CC(=O)N1C[C@@H](NC(=O)/C=C/c2ccccc2)C[C@H]1C(=O)NO |
| 96.6 | 11 | COc1ccc(CCC(=O)N2C[C@@H](NC(=O)/C=C/c3ccccc3)C[C@H]2C(=O)NO)cc1OC |
| 121 | 109 | COC(=O)CNC(=O)[C@@H]1C[C@H](NC(=O)c2cc(OC)c(OC)c(OC)c2)CN1C(C)=O |
| 81.8 | 2900 | COC(=O)[C@@H]1C[C@@H](O)CN1C(=O)/C=C/c1ccc(OC)c(OC)c1 |
| 30.4 | 300 | COC(=O)[C@@H]1C[C@@H](OS(=O)(=O)c2ccc(C)cc2)CN1C(C)=O |
| 137 | 3000 | COC(=O)[C@@H]1C[C@H](NC(=O)c2cccnc2)CN1C(=O)/C=C/c1ccc(OC)c(OC)c1 |
| 71.3 | 3400 | COC(=O)[C@@H]1C[C@H](N=[N+]=[N-])CN1C(=O)/C=C/c1ccc(OC)c(OC)c1 |
| 68.4 | 2100 | COC(=O)[C@@H]1C[C@H](N)CN1C(=O)CCc1ccc(OC)c(OC)c1 |
| 38.6 | 2000 | COC(=O)[C@@H]1C[C@@H](O)CN1C(C)=O |
| 70.6 | – | COC(=O)[C@@H]1C[C@H](N)CN1C(=O)/C=C/c1ccc(OC)c(OC)c1 |
| 135 | 100 | COC(=O)[C@@H]1C[C@H](NC(=O)/C=C/c2ccccc2)CN1C(C)=O |
| 98.4 | 100 | COC(=O)[C@@H]1C[C@H](NC(=O)c2cc(OC)c(OC)c(OC)c2)CN1C(C)=O |
| 62.2 | 12 | COc1ccc(CCC(=O)N2C[C@@H](NC(=O)c3cccnc3)C[C@H]2C(=O)NO)cc1OC |
| 196 | 2200 | COC(=O)[C@@H]1C[C@H](NC(=O)c2cccnc2)CN1C(=O)CCc1ccc(OC)c(OC)c1 |
| 149 | 6100 | COC(=O)[C@@H]1C[C@H](NC(=O)c2ccc(Br)cc2)CN1C(C)=O |
| 162 | 800 | COC(=O)[C@@H]1C[C@H](NC(=O)/C=C/c2ccc(OC)c(OC)c2)CN1C(C)=O |
| 51.4 | 16 | COc1cc(C(=O)N[C@H]2C[C@@H](C(=O)O)N(C(C)=O)C2)cc(OC)c1OC |
